S100A4 inh HTS = inhibitors of human S100A4 binding to myosin IIA peptide | 360,000 tested, 0.14% active | AID 652163 | inhibition, % at 10.7 µM | S100A4/TAMRA-MyoIIA peptide fluorescence polarization | P26447;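 active = mean inhibition of at least 70% across replicates, with every replicate also reaching that level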
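System – human S100A4 monomer protein, biochemical binding assay · Buffer or medium – Calcium-containing HEPES buffer, pH 7.2 · Timing – 5 min between mix addition and reading · Also added – TAMRA-labelled myosin IIA heavy-chain peptide probe, 5 nM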
ERAP1 HTS inh = ERAP1 (human) enzyme inhibition | inhibition, % at 10.7 µM | Q9NZ08 | 340,000 tested, 0.15% active | recombinant ERAP1, Leu-AMC fluorescence, 60 min | AID 652197;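 active = mean replicate inhibition of at least 30%, or all replicates individually reaching that 30% level; inactive = mean below 30% and not every replicate reaching it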;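 also: 0% = neutral control wells and 100% = L-leucinethiol positive control wells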
Casp6 inh = caspase-6 (human) enzyme inhibition. purified caspase-6, Z-VEID-R110 cleavage fluorescence. 350,000 tested, 0.53% active. inhibition, % at 12.5 µM. P55212;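 active = mean inhibition across replicates at least about 35%, with every replicate also reaching that limit, limit read from the data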;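 also: 0% = median of neutral control wells and 100% = no fluorescence left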
PGC1a acetyl inh = modulators of PGC1a acetylation; 350,000 tested, 0.17% active; U2OS PGC1a acetylation, AlphaScreen anti-acetyl-lysine; with virally co-expressed GCN5 acetyltransferase; inhibition, % at 15.6 µM;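 active = every replicate shows inhibition of at least 40%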;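 also: 0% = neutral control wells and 100% = positive control wells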
rRNA inh HTS = selective bacterial rRNA inhibition in E. coli. E. coli WT GFP vs humanized-ribosome RFP mutants, fluorescence, 24 h; stronger effect = lower value; DMSO median 0, no signal -100. GFP signal change (wild-type ribosome), % (concentration not given with the values). 350,000 tested, 1.6% active. AID 720706;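 active = significant combined selectivity score with lowered wild-type GFP, culture density cut under 30%, mutant RFP and density less affected; inactive = any of these conditions unmet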
ARNT-TACC3 inh = ARNT/TACC3 interaction disruption | 390,000 tested, 0.66% active | AID 623870 | inhibition, % at 9.99 µM | AlphaScreen His-ARNT PAS-B/GST-TACC3 binding, luminescence; TACC3 fragment carries E629A point mutation | Q9Y6A5;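 active = mean inhibition of replicates at least 50% and at least half of replicates each reaching 50%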;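 also: 0% = complete ARNT plus TACC3 wells and 100% = ARNT alone without TACC3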
* marks the source's active call; other numbers are inactive results. In the library only some 2.4% were active in any assay of this set; here they are far more common.

Results for CCCNC(=O)C[C@@H]1C[C@H]2c3cc(NS(=O)(=O)c4ccccc4)ccc3O[C@H]2[C@@H](CO)O1 ?
PGC1a acetyl inh: -1.1; rRNA inh HTS: -4.6; ARNT-TACC3 inh: -7.5

What do the screens show for `Nc1ccc2ccc(O)cc2c1`?
S100A4 inh HTS: -1.4; ERAP1 HTS inh: -3.3; Casp6 inh: 4.3; PGC1a acetyl inh: -3.4; rRNA inh HTS: -27.0; ARNT-TACC3 inh: 5.9

How did O=C(Nc1ccc(Cl)cc1)N[C@H]1CC[C@H](CCNC(=O)c2ccccc2F)O[C@@H]1CO do in these assays?
S100A4 inh HTS: 80.8*; ERAP1 HTS inh: 4.6; Casp6 inh: -0.2; PGC1a acetyl inh: 1.1; rRNA inh HTS: 0.0; ARNT-TACC3 inh: -17.6

What do the screens show for `O=C(O)CCN1C(=O)/C(=C\c2cccc(OCC(=O)Nc3ccc(Cl)cc3)c2)SC1=S`?
S100A4 inh HTS: 2.4; ERAP1 HTS inh: -1.9; Casp6 inh: 13.5; PGC1a acetyl inh: -6.2; rRNA inh HTS: -29.6*; ARNT-TACC3 inh: 1.2

Results for C[C@@H]1CCCCO[C@H](CN(C)C(=O)Nc2ccc(F)cc2)[C@@H](C)CN([C@H](C)CO)C(=O)c2cc(NC(=O)CCC(F)(F)F)ccc2O1 ?
S100A4 inh HTS: 2.0; ERAP1 HTS inh: -0.4; Casp6 inh: -1.8; PGC1a acetyl inh: 2.8; rRNA inh HTS: 1.2; ARNT-TACC3 inh: 0.8

How did C=CCSc1nnc(-c2cc3c(C(F)(F)F)nn(C)c3s2)n1C do in these assays?
ARNT-TACC3 inh: -0.8

What do the screens show for `c1cncc(CNc2ncnc3sccc23)c1`?
S100A4 inh HTS: -0.2; ERAP1 HTS inh: 6.8; Casp6 inh: 1.1; rRNA inh HTS: 5.5; ARNT-TACC3 inh: 0.8

What do the screens show for `O=C(CSc1nnc2ccc(-c3ccccn3)nn12)Nc1ccc(F)cc1F`?
S100A4 inh HTS: 10.8; ERAP1 HTS inh: 4.7; Casp6 inh: -2.2; rRNA inh HTS: 0.5; ARNT-TACC3 inh: -1.7

How did Cn1cccc1/C=C1\SC(=S)N(NC(=O)c2ccccc2)C1=O do in these assays?
S100A4 inh HTS: 3.3; ERAP1 HTS inh: 3.0; Casp6 inh: 0.3; rRNA inh HTS: -7.2; ARNT-TACC3 inh: 12.3

Results for CC(=O)N[C@@H]1C=C[C@@H](CC(=O)NCc2ccc(Cl)cc2)O[C@H]1CO ?
S100A4 inh HTS: 3.6; ERAP1 HTS inh: -3.4; Casp6 inh: 1.2; PGC1a acetyl inh: 2.6; rRNA inh HTS: 2.2; ARNT-TACC3 inh: -4.0

What do the screens show for `CCC1NC(=S)N(C2CCCCC2)C1=O` (stereo not drawn)?
PGC1a acetyl inh: 55.4*; ARNT-TACC3 inh: -1.3

Results for Cc1nc([N+](=O)[O-])c(C(=O)OCc2cccc(Br)c2)n1C ?
S100A4 inh HTS: 15.2; ERAP1 HTS inh: 0.3; Casp6 inh: -2.2; PGC1a acetyl inh: 2.4; rRNA inh HTS: -17.6*; ARNT-TACC3 inh: 0.9

What do the screens show for `COc1ccccc1-c1ccc(SCC(=O)NCCc2ccccc2)nn1`?
S100A4 inh HTS: -3.3; ERAP1 HTS inh: 1.6; Casp6 inh: 2.5; PGC1a acetyl inh: -2.4; rRNA inh HTS: -31.9*; ARNT-TACC3 inh: 0.5

What do the screens show for `CC(C)(C)c1csc(NC(=O)Cc2cccs2)n1`?
S100A4 inh HTS: -5.0; ERAP1 HTS inh: 1.8; Casp6 inh: 3.5; rRNA inh HTS: -22.5*; ARNT-TACC3 inh: 12.0

Results for COc1ccc(C(=O)NC(=S)NNC(=O)c2ccccc2C)cc1 ?
S100A4 inh HTS: 12.8; ERAP1 HTS inh: -0.1; Casp6 inh: -1.0; rRNA inh HTS: -41.0*; ARNT-TACC3 inh: 41.0

Results for C[C@H]1CN([C@@H](C)CO)C(=O)c2cc(Br)cnc2O[C@@H]1CN(C)CC1CCOCC1 ?
PGC1a acetyl inh: 4.8; rRNA inh HTS: 2.4; ARNT-TACC3 inh: -7.2

From PubChem BioAssay
